Laboratory results as given in ChEMBL document CHEMBL1765074, “Synthesis, evaluation and structural studies of antiproliferative tubulin-targeting azetidin-2-ones” (Bioorg Med Chem, 2011).

How the values were obtained:
MCF7 [1] = assay: Antiproliferative activity against human MCF7 cells by MTT assay; format: functional, cell-based
How it was run: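 MCF-7 cells grown in Eagle's MEM with 10% FBS, 2 mM L-glutamine, penicillin/streptomycin and 1% non-essential amino acids. Seeded at 2.5×10^4 cells/mL, left 24 h at 37°C, then treated 72 h across 1 nM–100 μM from ethanol stocks (vehicle 1% v/v). MTT at 1 mg/mL final for 2 h in darkness, DMSO solubilisation, absorbance read. IC50 is the mean of at least three experiments in triplicate.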

SNB-75 = assay: Antiproliferative activity against human SNB75 cells; format: functional; conditions: read-out: LC50 (the source's name)
HL-60(TB) = assay: Antiproliferative activity against human HL-60(TB) cells; format: functional; conditions: read-out: LC50 (the source's name)
LOX IMVI = assay: Antiproliferative activity against human LOXIMVI cells; format: functional; conditions: read-out: LC50 (the source's name)
NCI-H522 = assay: Antiproliferative activity against human NCI-H522 cells; format: functional; conditions: read-out: LC50 (the source's name)
MDA-MB-435 = assay: Antiproliferative activity against human MDA-MB-435 cells; format: functional; conditions: read-out: LC50 (the source's name)
UACC-62 = assay: Antiproliferative activity against human UACC62 cells; format: functional; conditions: read-out: LC50 (the source's name)
MOLT-4 = assay: Antiproliferative activity against human MOLT4 cells; format: functional; conditions: read-out: LC50 (the source's name)
SK-MEL-2 = assay: Antiproliferative activity against human SK-MEL-2 cells; format: functional; conditions: read-out: LC50 (the source's name)
[2] = Antiproliferative activity against human […] cells; format: functional; conditions: read-out: LC50 (the source's name)
RXF 393 = assay: Antiproliferative activity against human RXF393 cells; format: functional; conditions: read-out: LC50 (the source's name)
SF-295 = assay: Antiproliferative activity against human SF295 cells; format: functional; conditions: read-out: LC50 (the source's name)
CAKI-1 = assay: Antiproliferative activity against human Caki1 cells; format: functional; conditions: read-out: LC50 (the source's name)
NCI/ADR-RES = assay: Antiproliferative activity against human NCI/ADR-RES cells; format: functional; conditions: read-out: LC50 (the source's name)
A549 = assay: Antiproliferative activity against human A549 cells; format: functional; conditions: read-out: LC50 (the source's name)
HCT-15 = assay: Antiproliferative activity against human HCT15 cells; format: functional; conditions: read-out: LC50 (the source's name)
T47D = assay: Antiproliferative activity against human T47D cells; format: functional; conditions: read-out: LC50 (the source's name)
MDA-MB-231 [3] = assay: Antiproliferative activity against human MDA-MB-231 cells; format: functional; conditions: read-out: LC50 (the source's name)
Malme-3M = assay: Antiproliferative activity against human MALME-3M cells; format: functional; conditions: read-out: LC50 (the source's name)
UO-31 = assay: Antiproliferative activity against human UO31 cells; format: functional; conditions: read-out: LC50 (the source's name)
SF-539 = assay: Antiproliferative activity against human SF539 cells; format: functional; conditions: read-out: LC50 (the source's name)
M14 = assay: Antiproliferative activity against human M14 cells; format: functional; conditions: read-out: LC50 (the source's name)
MDA-MB-231 [4] = assay: Antiproliferative activity against human MDA-MB-231 cells by MTT assay; format: functional, cell-based
How it was run: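 MDA-MB-231 cells in DMEM with 10% FBS, 2 mM L-glutamine and penicillin/streptomycin were seeded at 2.5×10^4 cells/mL and held 24 h at 37°C. They then got ethanol-stock compound over 1 nM–100 μM (vehicle 1% v/v ethanol) for 72 h. MTT at 1 mg/mL final was added for 2 h in the dark, then DMSO for 20 min before absorbance. Untreated = 100% viability. IC50 is the mean ± S.E.M. of ≥3 triplicate experiments.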

786-0 = assay: Antiproliferative activity against human 786-0 cells; format: functional; conditions: read-out: LC50 (the source's name)
NCI-H226 = assay: Antiproliferative activity against human NCI-H226 cells; format: functional; conditions: read-out: LC50 (the source's name)
KM12 = assay: Antiproliferative activity against human KM12 cells; format: functional; conditions: read-out: LC50 (the source's name)
NCI-H460 = assay: Antiproliferative activity against human NCI-H460 cells; format: functional; conditions: read-out: LC50 (the source's name)
HCC 2998 = assay: Antiproliferative activity against human HCC2998 cells; format: functional; conditions: read-out: LC50 (the source's name)
U-251 = assay: Antiproliferative activity against human U251 cells; format: functional; conditions: read-out: LC50 (the source's name)
EKVX = assay: Antiproliferative activity against human EKVX cells; format: functional; conditions: read-out: LC50 (the source's name)
UACC-257 = assay: Antiproliferative activity against human UACC257 cells; format: functional; conditions: read-out: LC50 (the source's name)
COLO 205 = assay: Antiproliferative activity against human COLO205 cells; format: functional; conditions: read-out: LC50 (the source's name)
SW-620 = assay: Antiproliferative activity against human SW620 cells; format: functional; conditions: read-out: LC50 (the source's name)
ACHN = assay: Antiproliferative activity against human ACHN cells; format: functional; conditions: read-out: LC50 (the source's name)
IGROV-1 = assay: Antiproliferative activity against human IGROV1 cells; format: functional; conditions: read-out: LC50 (the source's name)
SF-268 = assay: Antiproliferative activity against human SF268 cells; format: functional; conditions: read-out: LC50 (the source's name)
OVCAR-8 = assay: Antiproliferative activity against human OVCAR8 cells; format: functional; conditions: read-out: LC50 (the source's name)
SK-MEL-28 = assay: Antiproliferative activity against human SK-MEL-28 cells; format: functional; conditions: read-out: LC50 (the source's name)
PC-3 = assay: Antiproliferative activity against human PC3 cells; format: functional; conditions: read-out: LC50 (the source's name)
HOP-92 = assay: Antiproliferative activity against human HOP92 cells; format: functional; conditions: read-out: LC50 (the source's name)
TK-10 = assay: Antiproliferative activity against human TK10 cells; format: functional; conditions: read-out: LC50 (the source's name)
CCRF-CEM = assay: Antiproliferative activity against human CCRF-CEM cells; format: functional; conditions: read-out: LC50 (the source's name)
SK-OV-3 = assay: Antiproliferative activity against human SKOV3 cells; format: functional; conditions: read-out: LC50 (the source's name)
DU-145 = assay: Antiproliferative activity against human DU145 cells; format: functional; conditions: read-out: LC50 (the source's name)
MDA-MB-468 = assay: Antiproliferative activity against human MDA-MB-468 cells; format: functional; conditions: read-out: LC50 (the source's name)
HOP-62 = assay: Antiproliferative activity against human HOP62 cells; format: functional; conditions: read-out: LC50 (the source's name)
SNB-19 = assay: Antiproliferative activity against human SNB19 cells; format: functional; conditions: read-out: LC50 (the source's name)
BT-549 = assay: Antiproliferative activity against human BT549 cells; format: functional; conditions: read-out: LC50 (the source's name)
NCI-H23 = assay: Antiproliferative activity against human NCI-H23 cells; format: functional; conditions: read-out: LC50 (the source's name)
A498 = assay: Antiproliferative activity against human A498 cells; format: functional; conditions: read-out: LC50 (the source's name)
MCF7 [5] = assay: Antiproliferative activity against human MCF7 cells; format: functional; conditions: read-out: LC50 (the source's name)
K562 = assay: Antiproliferative activity against human K562 cells; format: functional; conditions: read-out: LC50 (the source's name)
OVCAR-4 = assay: Antiproliferative activity against human OVCAR4 cells; format: functional; conditions: read-out: LC50 (the source's name)
SN12C = assay: Antiproliferative activity against human SN12C cells; format: functional; conditions: read-out: LC50 (the source's name)
SK-MEL-5 = assay: Antiproliferative activity against human SK-MEL-5 cells; format: functional; conditions: read-out: LC50 (the source's name)
OVCAR-5 = assay: Antiproliferative activity against human OVCAR5 cells; format: functional; conditions: read-out: LC50 (the source's name)
RPMI-8226 = assay: Antiproliferative activity against human RPMI8226 cells; format: functional; conditions: read-out: LC50 (the source's name)
HCT-116 = assay: Antiproliferative activity against human HCT116 cells; format: functional; conditions: read-out: LC50 (the source's name)

COc1ccc([C@H]2N(c3cc(OC)c(OC)c(OC)c3)C(=O)C2(c2ccccc2)c2ccccc2)cc1 (mixture of isomers)
IC50 (MCF7 [1]): 43.2 µM

COc1ccc([C@@H]2C(c3cccs3)C(=O)N2c2cc(OC)c(OC)c(OC)c2)cc1 (mixture of isomers)
CC50 (SNB-75): > 100 µM | CC50 (HL-60(TB)): > 100 µM | CC50 (LOX IMVI): > 100 µM | CC50 (NCI-H522): > 100 µM | CC50 (MDA-MB-435): > 100 µM | CC50 (UACC-62): > 100 µM | CC50 (MOLT-4): > 100 µM | CC50 (SK-MEL-2): > 100 µM | CC50 [2]: > 100 µM | CC50 (RXF 393): > 100 µM | IC50 (MCF7 [1]): 0.064 µM | CC50 (SF-295): > 100 µM | CC50 (CAKI-1): > 100 µM | CC50 (NCI/ADR-RES): > 100 µM | CC50 (A549): > 100 µM | CC50 (HCT-15): > 100 µM | CC50 (T47D): > 100 µM | CC50 (MDA-MB-231 [3]): > 100 µM | CC50 (Malme-3M): > 100 µM | CC50 (UO-31): > 100 µM | CC50 (SF-539): > 100 µM | CC50 (M14): > 100 µM | IC50 (MDA-MB-231 [4]): 0.19 µM | CC50 (786-0): > 100 µM | CC50 (NCI-H226): > 100 µM | CC50 (KM12): > 100 µM | CC50 (NCI-H460): > 100 µM | CC50 (HCC 2998): > 100 µM | CC50 (U-251): > 100 µM | CC50 (EKVX): > 100 µM | CC50 (UACC-257): > 100 µM | CC50 (COLO 205): > 100 µM | CC50 (SW-620): > 100 µM | CC50 (ACHN): > 100 µM | CC50 (IGROV-1): > 100 µM | CC50 (SF-268): > 100 µM | CC50 (OVCAR-8): > 100 µM | CC50 (SK-MEL-28): > 100 µM | CC50 (PC-3): > 100 µM | CC50 (HOP-92): > 100 µM | CC50 (TK-10): > 100 µM | CC50 (CCRF-CEM): > 100 µM | CC50 (SK-OV-3): > 100 µM | CC50 (DU-145): > 100 µM | CC50 (MDA-MB-468): > 100 µM | CC50 (HOP-62): > 100 µM | CC50 (SNB-19): > 100 µM | CC50 (BT-549): > 100 µM | CC50 (NCI-H23): > 100 µM | CC50 (A498): > 100 µM | CC50 (MCF7 [5]): > 100 µM | CC50 (K562): > 100 µM | CC50 (OVCAR-4): > 100 µM | CC50 (SN12C): > 100 µM | CC50 (SK-MEL-5): > 100 µM | CC50 (OVCAR-5): > 100 µM | CC50 (RPMI-8226): > 100 µM | CC50 (HCT-116): > 100 µM

COc1ccc([C@@H]2C(Cc3cccs3)C(=O)N2c2cc(OC)c(OC)c(OC)c2)cc1 (mixture of isomers)
IC50 (MCF7 [1]): 1.64 µM

COc1cc(N2C(=O)[C@H](c3cccs3)[C@H]2c2ccc3ccccc3c2)cc(OC)c1OC (mixture of isomers)
IC50 (MCF7 [1]): 0.12 µM

COc1cc(N2C(=O)[C@H](c3cccs3)[C@H]2c2cccs2)cc(OC)c1OC (mixture of isomers)
IC50 (MCF7 [1]): 0.91 µM

COc1ccc([C@@H]2C(c3cccs3)C(=O)N2c2cc(OC)c(OC)c(OC)c2)cc1[N+](=O)[O-] (mixture of isomers)
IC50 (MCF7 [1]): 0.37 µM

COc1ccc([C@@H]2C(c3cccc4ccccc34)C(=O)N2c2cc(OC)c(OC)c(OC)c2)cc1 (mixture of isomers)
IC50 (MCF7 [1]): 11.3 µM

COc1ccc([C@@H]2C(c3ccc4ccccc4c3)C(=O)N2c2cc(OC)c(OC)c(OC)c2)cc1 (mixture of isomers)
IC50 (MCF7 [1]): 2.5 µM

COc1ccc([C@@H]2C(c3ccoc3)C(=O)N2c2cc(OC)c(OC)c(OC)c2)cc1 (mixture of isomers)
IC50 (MCF7 [1]): 0.15 µM

COc1ccc([C@@H]2C(c3ccsc3)C(=O)N2c2cc(OC)c(OC)c(OC)c2)cc1 (mixture of isomers)
IC50 (MCF7 [1]): 0.06 µM

COc1ccc([C@@H]2C(c3ccc(C)s3)C(=O)N2c2cc(OC)c(OC)c(OC)c2)cc1 (mixture of isomers)
IC50 (MCF7 [1]): 0.25 µM

COc1ccc([C@@H]2C(c3cc4ccccc4s3)C(=O)N2c2cc(OC)c(OC)c(OC)c2)cc1 (mixture of isomers)
IC50 (MCF7 [1]): 0.85 µM

COc1ccc([C@@H]2[C@@H](C(O)c3ccsc3)C(=O)N2c2cc(OC)c(OC)c(OC)c2)cc1 (mixture of isomers)
IC50 (MCF7 [1]): 0.99 µM

COc1cc(N2C(=O)[C@H](c3cccs3)[C@H]2c2cccc3ccccc23)cc(OC)c1OC (racemic)
IC50 (MCF7 [1]): 0.62 µM
